Measured values as given in ChEMBL document CHEMBL1121710, “alpha-Ethynyl and alpha-vinyl analogues of ornithine as enzyme-activated inhibitors of mammalian ornithine decarboxylase” (J Med Chem, 1981).

Legend:
[1] = molecular target: T1, Ornithine decarboxylase (Rattus norvegicus) (UniProt P09057); assay: The compound was tested for the inhibitory activity against L-orinithine carboxylase in ventral prostate of the rat at dose 25 mg/kg, ip); assay type: functional, organism-based; set-up: dose 25 mg/kg; scale not given: the % may be the effect or the level left; details: Prostate gland
T1 sequence (whole entry): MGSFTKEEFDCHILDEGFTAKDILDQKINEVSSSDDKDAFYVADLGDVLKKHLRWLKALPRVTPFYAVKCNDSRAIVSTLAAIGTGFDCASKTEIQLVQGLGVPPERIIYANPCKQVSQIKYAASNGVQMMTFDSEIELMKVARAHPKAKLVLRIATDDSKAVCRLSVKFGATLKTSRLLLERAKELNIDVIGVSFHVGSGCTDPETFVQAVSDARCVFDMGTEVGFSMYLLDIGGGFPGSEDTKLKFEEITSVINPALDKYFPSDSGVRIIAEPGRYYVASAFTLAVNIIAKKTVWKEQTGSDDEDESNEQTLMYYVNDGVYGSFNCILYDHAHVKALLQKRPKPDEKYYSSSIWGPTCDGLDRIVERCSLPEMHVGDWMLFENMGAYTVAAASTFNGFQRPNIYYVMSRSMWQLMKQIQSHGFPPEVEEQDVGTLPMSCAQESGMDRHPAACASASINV
Method in brief: (§1)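 Male Sprague–Dawley rats (200–220 g), fed ad libitum, 12 h light/dark. Single ip dose in 0.9% saline; saline-injected controls. Killed by decapitation 5 h later at a fixed time of day. Ventral prostate, testis and thymus homogenized; ODC activity measured as CO2 release and expressed as % of control. Mean ± SEM of five animals; Student's t test.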

[2] = molecular target: T1, Ornithine decarboxylase (Rattus norvegicus); assay: The compound was tested for the inhibitory activity against L-orinithine carboxylase in ventral prostate of the rat at dose 50 mg/kg, ip); assay type: functional, organism-based; set-up: dose 50 mg/kg; scale not given: the % may be the effect or the level left; details: Prostate gland; method in brief: as §1
[3] = molecular target: T1, Ornithine decarboxylase (Rattus norvegicus); assay: The compound was tested for the inhibitory activity against L-orinithine carboxylase in ventral prostate of the rat at dose 12.5 mg/kg, ip); assay type: functional, organism-based; set-up: dose 12.5 mg/kg; scale not given: the % may be the effect or the level left; details: Prostate gland; method in brief: as §1
[4] = molecular target: T1, Ornithine decarboxylase (Rattus norvegicus); assay: The compound was tested for the inhibitory activity against L-orinithine carboxylase in rat testis. dose 200 mg/kg, ip); assay type: functional, organism-based; set-up: dose 200 mg/kg; scale not given: the % may be the effect or the level left; details: at 200 mg/kg; method in brief: as §1
[5] = molecular target: T1, Ornithine decarboxylase (Rattus norvegicus); assay: The compound was tested for the inhibitory activity against L-orinithine carboxylase in rat thymus. dose 200 mg/kg, ip); assay type: functional, organism-based; set-up: dose 200 mg/kg; scale not given: the % may be the effect or the level left; details: at 200 mg/kg; method in brief: as §1
[6] = molecular target: T1, Ornithine decarboxylase (Rattus norvegicus); assay: The compound was tested for the inhibitory activity against L-orinithine carboxylase in ventral prostate of the rat dose 200 mg/kg, ip); assay type: functional, organism-based; set-up: dose 200 mg/kg; scale not given: the % may be the effect or the level left; details: Prostate gland; at 200 mg/kg; method in brief: as §1
[7] = molecular target: T1, Ornithine decarboxylase (Rattus norvegicus); assay: The compound was tested for the inhibitory activity against L-orinithine carboxylase inventral prostate of the rat at dose 100 mg/kg, ip); assay type: functional, organism-based; set-up: dose 100 mg/kg; scale not given: the % may be the effect or the level left; details: Prostate gland; method in brief: as §1
[8] = molecular target: T1, Ornithine decarboxylase (Rattus norvegicus); assay: Effect on the time of half-inactivation of ornithine decarboxylase at 10 uM concentration; assay type: functional
Method in brief: (§2)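 Rat liver ODC from thioacetamide-treated rats (150 mg/kg, 18 h before sacrifice), purified about tenfold by acid treatment at pH 4.6. Enzyme preincubated at 37 °C in 30 mM sodium phosphate pH 7.1 with 5 mM dithiothreitol, 0.1 mM pyridoxal phosphate, inhibitor and 1 mM effector where listed. Half-inactivation time derived from pseudo-first-order loss.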

[9] = molecular target: T1, Ornithine decarboxylase (Rattus norvegicus); assay: Effect on the time of half-inactivation of ornithine decarboxylase in the presence of 10 uM concentration + 1 mM D-2-methylornithine; assay type: functional; method in brief: as §2
[10] = molecular target: T1, Ornithine decarboxylase (Rattus norvegicus); assay: Effect on the time of half-inactivation of ornithine decarboxylase in the presence of 10 uM concentration + 1 mM L-2-methylornithine; assay type: functional; method in brief: as §2
[11] = molecular target: T1, Ornithine decarboxylase (Rattus norvegicus); assay: Effect on the time of half-inactivation of ornithine decarboxylase in the presence of 10 uM concentration + 1 mM L-ornithine; assay type: functional; method in brief: as §2

Control [1]: 56%
Control [2]: 40%
Control [3]: 59%
Control [4]: 80%
Control [5]: 54%
Control [6]: 18%
Control [7]: 19%
Time of half inactivation [8]: 18 min
Time of half inactivation [9]: 26 min
Time of half inactivation [10]: 270 min
Time of half inactivation [11]: 81 min
Structure (SMILES): C#CC(N)(CCCN)C(=O)O (stereo unspecified)
